This passage reports EC50 results from BindingDB's records for doi:10.1016/j.bmc.2008.08.048 (National Institute of Diabetes and Digestive and Kidney …, 2008).

This experiment deals with Transient receptor potential cation channel subfamily V member 1 (Rattus norvegicus, UniProt O35433). Description: Agonist-enhancing activity at TRPV1 receptor in E15 rat primary dorsal root ganglion cells assessed as capsaicin-induced 45Ca2+ influx by microplate liquid scintillation counter. The method in brief: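 E15 rat DRG cultures grown 5–6 days at 35°C. Uptake with capsaicin ~0.5 µM, 10 min at 20°C, 0.5 µCi/well 45Ca2+ in Tris-HBSS pH 7.5. Compound up to 50 µM, 0.2% DMSO, from 25 mM stocks. Counts normalized to in-plate capsaicin-only wells (100%, 4 wells). Variable-slope sigmoid fit gave EC50, Hill slope and ΔEmax.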
Sequence of Transient receptor potential cation channel subfamily V member 1 (O35433 whole entry): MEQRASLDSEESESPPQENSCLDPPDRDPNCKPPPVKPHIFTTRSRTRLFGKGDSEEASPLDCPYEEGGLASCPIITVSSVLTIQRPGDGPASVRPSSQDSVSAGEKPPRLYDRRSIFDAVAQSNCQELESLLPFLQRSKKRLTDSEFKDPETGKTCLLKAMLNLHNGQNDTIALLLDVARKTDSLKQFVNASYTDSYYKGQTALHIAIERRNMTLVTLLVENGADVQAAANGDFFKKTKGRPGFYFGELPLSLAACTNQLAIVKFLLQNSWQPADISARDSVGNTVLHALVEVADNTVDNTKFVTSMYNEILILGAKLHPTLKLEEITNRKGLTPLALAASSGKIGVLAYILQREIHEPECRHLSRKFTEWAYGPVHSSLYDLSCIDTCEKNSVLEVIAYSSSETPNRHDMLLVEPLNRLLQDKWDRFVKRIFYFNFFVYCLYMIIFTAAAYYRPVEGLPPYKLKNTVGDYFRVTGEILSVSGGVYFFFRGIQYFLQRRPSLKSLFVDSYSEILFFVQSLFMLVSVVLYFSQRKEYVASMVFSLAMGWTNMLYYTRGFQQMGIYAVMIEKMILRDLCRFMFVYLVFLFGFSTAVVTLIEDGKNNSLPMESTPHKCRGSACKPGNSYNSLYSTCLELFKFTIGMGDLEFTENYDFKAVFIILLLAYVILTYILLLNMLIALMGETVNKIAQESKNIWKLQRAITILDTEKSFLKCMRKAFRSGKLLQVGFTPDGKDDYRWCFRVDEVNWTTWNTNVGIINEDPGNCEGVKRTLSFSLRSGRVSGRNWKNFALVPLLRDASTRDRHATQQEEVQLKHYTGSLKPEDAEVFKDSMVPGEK

As usually defined, the EC50 is the midpoint of the concentration-response curve.

Molecules are shown by their SMILES.

In the case of `CCOC(=O)C1=C(c2cccc(Cl)c2)N=C(C)C(C(=O)OCC)C1CC` (single isomer, unassigned; (+)) [3,5-diethyl-2-methyl-4-ethyl-6-(3-chlorophenyl)-1,4-(+)-dihydropyridine-3,5-dicarboxylate], the EC50 was determined as 17 µM.
